Laboratory results published in ChEMBL document CHEMBL4376875, “Synthesis and Biological Evaluation of B-Cell Lymphoma 6 Inhibitors of N-Phenyl-4-pyrimidinamine Derivatives Bearing Potent Activities against Tumor Growth” (J Med Chem, 2020).
Calls of active or inactive are those of the source. The calls are words filed in the database; no cut-off is given here.

Columns and labels:
[1] = system: Toledo; assay: Effect on ATR mRNA expression in BCL6-negative human Toledo cells at 1.25 to 5 uM incubated for 24 hrs by RT-PCR analysis; type: functional, cell-based
How it was run: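 Toledo cells (BCL6-independent) were exposed to 1.25, 2.50 or 5.00 μM for 24 h, then mRNA was collected. Target-gene transcripts were quantified by real-time quantitative PCR against vehicle control.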

[2] = system: SUD4; assay: Antiproliferative activity against human SUDHL4 cells assessed as reduction in cell viability incubated for 72 hrs by CCK8 assay; settings: SU-DHL-4, 72 h
[3] = system: OCI-Ly7; assay: Antiproliferative activity against human OCI-LY7 cells assessed as reduction in cell viability incubated for 72 hrs by CCK8 assay; settings: OCI-Ly7, 72 h
[4] = system: PNT1A; assay: Cytotoxicity against human PNT1A cells assessed as reduction in cell viability incubated for 72 hrs by CCK8 assay
[5] = system: SUD4; assay: Induction of apoptosis in human SUDHL4 cells assessed as early apoptotic cells at 0.625 uM incubated for 48 hrs by annexin V-FITC and propidium iodide staining based flow cytometry analysis (reference value: 2.62%); type: functional
[6] = system: SUD4; assay: Induction of apoptosis in human SUDHL4 cells assessed as early apoptotic cells at 1.25 uM incubated for 48 hrs by annexin V-FITC and propidium iodide staining based flow cytometry analysis (reference value: 2.62%); type: functional
[7] = system: SUD4; assay: Induction of apoptosis in human SUDHL4 cells assessed as early apoptotic cells at 2.5 uM incubated for 48 hrs by annexin V-FITC and propidium iodide staining based flow cytometry analysis (reference value: 2.62%); type: functional
[8] = system: SUD4; assay: Induction of apoptosis in human SUDHL4 cells incubated for 48 hrs by annexin V-FITC and propidium iodide staining based flow cytometry analysis; type: functional, cell-based
[9] = system: Mus musculus; assay: In vivo inhibition of GC formation in NP-CGG immunized C57BL/6 mouse assessed as splenic GC B cells (GL7+FAS+B220+) at 10 mg/kg, iv administered 3 days once for 12 days starting from 2 days after NP-CGG addition by flow cytometry (reference value: 1.97%); type: functional; design: scale not given: the % may be the effect or the level left
[10] = system: Mus musculus; assay: In vivo inhibition of GC formation in NP-CGG immunized C57BL/6 mouse assessed as proportion of Tfh cells (CXCR5+PD1+CD4+) at 10 mg/kg, iv administered 3 days once for 12 days starting from 2 days after NP-CGG addition by flow cytometry analysis (reference value: 2.25%); type: functional; design: scale not given: the % may be the effect or the level left
[11] = system: SUD4; assay: Antitumor activity against human SUDHL4 cells xenografted in SCID mouse assessed as reduction in tumor volume at 5 mg/kg, iv administered 3 days once for 15 days and measured every 3 days by caliper analysis; type: functional, organism-based
How it was run: (§1)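 Male SCID mice, 6 weeks old, received 1 × 10⁷ SUDHL4 cells s.c. At about 100 mm³, mice were randomized (n = 7) to vehicle (20% 2-hydroxypropyl-β-cyclodextrin) or 5 or 10 mg/kg every 3 days i.v. for 15 days. Body weight and caliper volume (L × W² × 0.52) were recorded every 3 days. At sacrifice, tissues were fixed in 4% paraformaldehyde and paraffin-embedded for H&E or Ki67 IHC. Tumor mRNA was assayed by qPCR.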

[12] = system: Mus musculus; assay: Upregulation of ATR mRNA expression in SCID mouse xenografted with human SUDHL4 cells at 5 to 10 mg/kg, iv administered 3 days once for 15 days by qPCR analysis; type: functional, organism-based; how it was run: as §1
[13] = Metabolic stability in human liver microsomes assessed as intrinsic clearance per mg of protein; type: ADME, Microsome; settings: read-out: CLH
How it was run: (§2)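 Incubation with human liver microsomes. Intrinsic clearance was scaled to liver using 45 mg microsomal protein per g liver and 20 g liver per kg body weight. Half-life was also determined.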

[14] = Metabolic stability in human liver assessed as intrinsic clearance; type: ADME, tissue-based; settings: read-out: CLH; how it was run: as §2
[15] = Metabolic stability in human liver microsomes assessed as half life; type: ADME, Microsome; how it was run: as §2
[16] = Protein binding in human plasma; type: ADME, cell-free; settings: read-out: PPB (converted)
How it was run: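 Human plasma protein binding was measured by a contract laboratory.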

[17] = organism: Mus musculus; settings: C57BL/6, 10 mg/kg
[18] = organism: Mus musculus; settings: C57BL/6, 10 mg/kg; remark: listed apart in the source

COc1cc(Nc2nc(N3C[C@@H](C)N[C@@H](C)C3)ncc2F)ccc1NC(=O)c1ccc(C2=CCCC2)s1
Activity [1]: inactive
IC50 [2]: 920 nM
IC50 [3]: 1620 nM
IC50 [4]: 8.13 µM
Activity [5]: 3.42%
Activity [6]: 3.57%
Activity [7]: 5.91%
Activity [8]: Dose-dependent effect
Activity [9]: 0.45%
Activity [10]: 0.99%
Activity [11]: Active
Activity [12]: Active
microsomal CLint [13]: < 9.6 µL/min/mg
CLint scaled [14]: < 38 mL/min/kg
half-life [15]: > 60 min
fraction unbound [16]: 0.076
inhibition [17]: Active
inhibition [18]: Active
